# Source: PubChem
# Hits are enriched below; roughly 0.77% of the tested compounds scored in any of these assays.
# mIAP act – mouse IAP activation | activation factor at 10 µM | 330,000 tested, 0.24% active | muIAP, CDP-Star luminescence, 30 min; stronger effect = higher value; 1 = vehicle-only enzyme signal, 0 = enzyme-free wells;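 active = activation factor of at least 2 at 20 µM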
#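 System: Mouse IAP enzyme | Also added: CDP-Star substrate | Dosing: Compounds dispensed in DMSO | Schedule: 30 min enzyme-substrate-compound incubation at room temperature | Technique: Chemiluminescence readout | Control set: DMSO-only wells and no-enzyme negative control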
# bIAP inh – intestinal alkaline phosphatase (bovine) inhibition; purified bovine IAP, CDP-star luminescence, 30 min; inhibition, % at 20 µM; 190,000 tested, under 10 active;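 active = over 50% inhibition of intestinal alkaline phosphatase at 20 µM in the single-dose screen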
#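 System: Purified bovine intestinal alkaline phosphatase (IAP) enzyme | Input: IAP diluted 1/65,000,000 in the well | Also added: CDP-star chemiluminescent phosphatase substrate, 30 µM final | Dosing: 20 µM single dose | Times: Enzyme reaction for 30 min at room temperature | Detection: Luminescence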
# mIAP inh – blocks mouse intestinal alkaline phosphatase; purified mouse IAP, CDP-Star luminescence, 30 min; inhibition, % at 10 µM; 330,000 tested, 0.2% active;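 active = inhibition of at least 40% at 10 µM in the primary screen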;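 note: plate controls were DMSO with enzyme for no effect and no enzyme wells for full effect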
# hIAP inh – human IAP inhibition; purified IAP, CDP-Star luminescence, 30 min; inhibition, % at 10 µM; 330,000 tested, 0.12% active; AID 2544;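 active = inhibition reaching a set limit with compound at 10 µM in the primary screen, cut at about 35% in these data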;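 note: plate controls were DMSO wells with enzyme for no effect and no-enzyme buffer wells for full effect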
# Target sequence (P09923 whole entry, looked up): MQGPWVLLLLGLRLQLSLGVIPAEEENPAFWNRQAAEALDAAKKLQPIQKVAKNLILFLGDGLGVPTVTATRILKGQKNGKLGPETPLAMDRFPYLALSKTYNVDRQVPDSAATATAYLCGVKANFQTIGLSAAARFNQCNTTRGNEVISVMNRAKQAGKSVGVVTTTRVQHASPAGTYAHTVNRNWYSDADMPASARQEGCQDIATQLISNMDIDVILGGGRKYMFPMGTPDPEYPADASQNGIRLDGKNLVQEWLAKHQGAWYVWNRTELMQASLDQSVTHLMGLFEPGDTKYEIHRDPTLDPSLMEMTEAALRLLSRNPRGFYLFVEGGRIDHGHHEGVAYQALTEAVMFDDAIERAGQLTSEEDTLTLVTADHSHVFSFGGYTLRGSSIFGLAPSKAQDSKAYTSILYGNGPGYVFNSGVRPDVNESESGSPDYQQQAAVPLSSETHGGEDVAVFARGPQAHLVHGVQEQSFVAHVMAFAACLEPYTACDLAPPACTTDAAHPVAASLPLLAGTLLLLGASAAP
# bIAP act – intestinal alkaline phosphatase (bovine) activation | purified bovine IAP, CDP-star luminescence, 30 min; stronger effect = higher value; fold of DMSO-control signal, blank-subtracted | activation factor at 20 µM | 200,000 tested, 0.17% active;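 active = activation factor of 2 or more at 20 µM, a signal rise over negative controls twice the positive control's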
# hIAP activ – human IAP activation; AID 2524; P09923; 330,000 tested, 0.16% active; purified human IAP, CDP-Star luminescence, 30 min; stronger effect = higher value; 1 = vehicle-only enzyme, 0 = enzyme-free background; activation factor at 10 µM;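 active = activation factor of the enzyme at least 2-fold when tested at 20 µM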
# hIAP act conf – human IAP activation confirmation; purified IAP, CDP-Star luminescence, 30 min; stronger effect = lower value; shares compounds with hIAP activ; activation (%Activity, negative = activation), % at 8.3 µM; 880 tested, 10% active; AID 434926;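 active = at least twofold enzyme activation in any of six single-dose repeats, which the averaged readout prints as negative percent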
# Active calls of the source: *; i = inactive; nt = no result shown; + = active, no number.
SMILES,mIAP act,bIAP inh,mIAP inh,hIAP inh,bIAP act,hIAP activ,hIAP act conf
Cc1ccc(C(=O)NC(=S)NNC(=O)c2ccccc2O)cc1,0.7,nt,30,-139,nt,2.4*,18
COC(=O)c1cc(OC)c(OC)cc1NC(=O)CSc1nnc(-c2cccnc2)n1C,1.1,1,-9,-115,1,2.1*,-12
c1ccc(-n2ncc3c2ncn2cnnc32)cc1,1,nt,-4,82*,0.4,0.17,-18
COCCN(CCOC)S(=O)(=O)c1ccc(C(=O)Nc2c(C)n(C)n(-c3ccccc3)c2=O)cc1,1,nt,-3,12,nt,0.88,nt
CCCCOCCCNC(=S)Nc1ccc(S(=O)(=O)N2CCOCC2)cc1,1.3,nt,-29,-12,nt,1.1,nt
COc1ccc(NCc2ccc(OC)c(OC)c2)cc1,0.93,0,7,38*,1,0.62,-30
COc1ccc(CNC(=O)c2csc(Cc3ccccc3)n2)cc1,0.9,9,10,-105,0.9,2*,9
CC(C)(C)OC(=O)NCCCCCNC(=O)c1[nH]cnc1C(=O)Nc1ccon1,0.89,nt,11,-105,nt,2*,9
CCOc1ccc(C(C)NC(=S)NC2CCCCC2)cc1 (centres undefined),1.8,16,-76,-23,0.8,1.2,nt
COc1ccc(-c2ccc(OC)cc2C(=O)O)cc1,0.95,4,5,36*,1,0.64,15
CCCOC(=O)c1ccc(Oc2c(-c3ccc(OC)cc3O)n[nH]c2C)cc1,0.98,-15,2,-80,1.2,1.8,nt
S=C(Nc1ccccc1Oc1ccccc1)NC1CCCC1,1.4,-1,-43,-5,1,1.1,nt
Cc1ccc(C(=O)NNC(=O)c2n[nH]c(=O)c3ccccc23)cc1C,0.84,nt,16,-118,nt,2.2*,-41
CCCOC(=O)c1ccc(Oc2cn[nH]c2-c2ccc(OCC(=O)NN)cc2O)cc1,1.1,nt,-5,-97,nt,2,nt
O=C(NC(=S)NNC(=O)c1ccccc1O)c1ccccc1,0.71,nt,28,-114,nt,2.1*,2
Cc1cc(NS(=O)(=O)c2ccc(NC(=O)C(C)Oc3ccc4c(C)cc(=O)oc4c3)cc2)no1 (centres undefined),0.94,3,6,-162,1,2.6*,-23
COc1ccc(-c2nnc(SCC(=O)N3CCOCC3)n2C)cc1OC,1,10,0,-127,0.9,2.3*,5
CCCCCCCCNc1ncnc2ccccc12,1.2,i,-22,23,9*,0.77,nt
COc1ccc(CCC(=O)OCC(=O)NCc2ccccc2)cc1,1.1,nt,-8,-9,nt,1.1,nt
O=C(Cn1cc(S(=O)(=O)Cc2cccc([N+](=O)[O-])c2)c2ccccc21)N1CCOCC1,0.9,nt,10,-18,nt,1.2,nt
CNC(=O)N(O)C1N(/N=C/c2ccccc2O)C(=S)SC1(C)C (centres undefined),0.96,nt,4,-6,nt,1.1,nt
Cn1c(CNC(=O)CCNC(=O)c2cccc(Br)c2)cc(=O)n(C)c1=O,0.95,nt,5,37*,nt,0.63,1
NC(=O)C(=O)N/N=C/c1cccc(C(F)(F)F)c1,1,1,-1,-4,1,1,nt
Cc1cccc(C(=O)c2cn[nH]c2-c2ccc(C)cc2O)c1,1.1,nt,-8,-7,nt,1.1,nt
CCN(C(=O)CSc1nnnn1-c1ccc(Cl)cc1)C1CCS(=O)(=O)C1 (centres undefined),0.99,nt,1,11,nt,0.89,nt
SMILES,mIAP act,bIAP inh,mIAP inh,hIAP inh,bIAP act,hIAP activ,hIAP act conf
CCc1cc(=O)oc2c3c(cc(OCC(=O)NCCN4CCOCC4)c12)OC(C)(C)CC3,1,nt,-4,9,nt,0.91,nt
CCc1ccc(C(=O)NNC(=O)c2n[nH]c(=O)c3ccccc23)cc1,0.89,nt,12,-67,nt,1.7,nt
COc1cc([N+](=O)[O-])ccc1NC(=S)NNC(=O)CCC(=O)Nc1ccccc1Cl,0.84,nt,16,-96,nt,2,nt
CC(NC(=S)NC1CCCCC1)c1ccc(C(C)(C)C)cc1 (centres undefined),5.3*,nt,-431,-133,nt,2.3*,-20
CN(Cc1ccccc1)S(=O)(=O)c1ccc(Cl)c(C(=O)OCC(=O)NC2CCS(=O)(=O)C2)c1 (centres undefined),1,nt,-4,2,nt,0.98,nt
COC(=O)c1ccc(C(=O)OC)c(NC(=O)Nc2ccc3c(c2)OCO3)c1,0.95,10,4,-124,0.9,2.2*,+
CC(C)CC(=O)Nc1ccc(C(=O)NNC(=S)NC(=O)C2CCCCC2)cc1,1.2,10,-18,-162,0.9,2.6*,-5
Cc1cc([N+](=O)[O-])nn1CC(=O)Nc1ccc(F)cc1,1,0,-1,1,1,0.99,nt
CCOC(=O)c1c(C)[nH]c(C(=O)N/N=C/c2cc([N+](=O)[O-])ccc2O)c1C,0.61,nt,39,-108,nt,2.1*,30
O=C(NCCc1ccc(Cl)cc1)c1ccc2[nH]c(=O)c(=O)[nH]c2c1,1.1,nt,-6,-100,nt,2*,-38
CC(Oc1ccc(F)cc1F)C(=O)NNC(=S)NCC1CCCO1 (centres undefined),1,nt,-3,-123,nt,2.2*,1
CCOC(=O)c1c(C)c(C(=O)NCc2ccccn2)c(C)n1CC,0.93,-12,7,22,1.1,0.78,nt
CCCCCC(=O)Cc1cc(O)cc2c1C(=O)Oc1cc(O)c(C(=O)O)c(CCCCC)c1O2,0.79,nt,21,40*,nt,0.6,-40
O=C(CNC(=S)N(CCCN1CCOCC1)Cc1cccs1)NCc1ccccc1,1.1,nt,-12,-207,nt,3.1*,5
O=C1/C(=C\c2ccc(O)c(O)c2)SC(=S)N1Cc1ccccc1,0.67,nt,33,55*,nt,0.45,-89
COc1ccc(S(=O)(=O)N(C)C[C@H]2Oc3ccc(NC(=O)Cc4ccccc4)cc3C(=O)N([C@H](C)CO)C[C@@H]2C)cc1,1.3,nt,-28,-1,nt,1,nt
Cc1nn(C2CCS(=O)(=O)C2)c2nc(C3CC3)cc(C(=O)Nc3ccc(C(N)=O)cc3)c12 (centres undefined),1.1,nt,-5,-7,nt,1.1,nt
CCN(CC)c1ccc(S(=O)(=O)N2CCOCC2)cc1NC(=O)COC(=O)/C=C/c1ccc(C)o1,0.88,nt,12,-5,nt,1.1,nt
COc1ccc(CCN2C(=O)c3ccncc3C2=O)cc1OC,1.1,-5,-9,-139,1.1,2.4*,67
OC(c1nc2ccccc2[nH]1)C(O)c1nc2ccccc2[nH]1 (centres undefined),1,nt,0,-146,nt,2.5*,-4
COc1cc(C(=O)NC(=S)NNC(=O)c2cnccn2)cc(OC)c1OC,0.76,31,24,-116,0.7,2.2*,-22
CCN(CC)S(=O)(=O)c1ccc2c(c1)N(CC(=O)N1CCC(C(N)=O)CC1)C(=O)CO2,1.1,nt,-5,-4,nt,1,nt
COc1ccc(-n2ccn(CC(=O)Nc3ccc(OC)cc3OC)c(=O)c2=O)cc1,1,nt,-1,44*,nt,0.56,-1
O=C(NN=Cc1ccc(O)cc1)c1ccccc1NS(=O)(=O)c1cccs1,1,nt,-3,-8,nt,1.1,nt
